Key:
[1] = target: T1, Multidrug efflux pump subunit AcrB (Escherichia coli (strain K12)) (UniProt P31224); assay: Inhibition of AcrB in Escherichia coli BW25113 assessed as potentiation of erythromycin induced antibacterial activity by measuring erythromycin MIC at 16 ug/ml measured after 18 hrs by checkerboard titration method (reference value: 64 ug/ml); details: dose 16.0 µg/ml
T1 sequence (whole entry): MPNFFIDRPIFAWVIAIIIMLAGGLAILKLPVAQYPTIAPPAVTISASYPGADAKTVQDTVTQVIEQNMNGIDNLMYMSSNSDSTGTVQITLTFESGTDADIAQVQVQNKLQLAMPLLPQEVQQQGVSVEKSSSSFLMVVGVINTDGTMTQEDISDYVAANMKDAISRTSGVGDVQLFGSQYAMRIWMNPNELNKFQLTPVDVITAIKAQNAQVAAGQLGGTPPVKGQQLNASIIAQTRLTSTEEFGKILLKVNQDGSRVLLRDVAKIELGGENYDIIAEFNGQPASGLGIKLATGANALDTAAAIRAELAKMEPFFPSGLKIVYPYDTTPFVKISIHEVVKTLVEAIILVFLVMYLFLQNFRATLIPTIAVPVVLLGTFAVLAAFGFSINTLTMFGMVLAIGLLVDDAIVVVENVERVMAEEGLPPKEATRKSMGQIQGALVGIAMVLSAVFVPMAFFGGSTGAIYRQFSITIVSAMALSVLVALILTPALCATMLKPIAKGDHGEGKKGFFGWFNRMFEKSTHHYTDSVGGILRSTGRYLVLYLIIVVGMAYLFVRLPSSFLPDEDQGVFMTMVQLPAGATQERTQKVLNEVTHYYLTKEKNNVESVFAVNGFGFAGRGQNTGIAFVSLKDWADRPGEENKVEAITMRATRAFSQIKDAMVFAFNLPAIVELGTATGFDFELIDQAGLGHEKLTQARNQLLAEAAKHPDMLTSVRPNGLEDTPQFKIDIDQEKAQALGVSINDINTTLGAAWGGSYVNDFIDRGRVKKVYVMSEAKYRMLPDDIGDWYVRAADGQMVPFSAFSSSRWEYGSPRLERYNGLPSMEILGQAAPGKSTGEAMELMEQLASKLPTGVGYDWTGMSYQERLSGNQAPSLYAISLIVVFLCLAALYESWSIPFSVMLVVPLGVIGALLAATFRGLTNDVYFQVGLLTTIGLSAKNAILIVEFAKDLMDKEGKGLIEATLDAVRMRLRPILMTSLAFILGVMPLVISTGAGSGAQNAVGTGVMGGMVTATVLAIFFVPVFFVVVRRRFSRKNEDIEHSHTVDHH

[2] = target: T1, Multidrug efflux pump subunit AcrB (Escherichia coli (strain K12)); assay: Inhibition of AcrB in Escherichia coli BW25113 assessed as potentiation of erythromycin induced antibacterial activity by measuring erythromycin MIC at 128 ug/ml measured after 18 hrs by checkerboard titration method (reference value: 64 ug/ml); details: dose 128.0 µg/ml
[3] = target: T1, Multidrug efflux pump subunit AcrB (Escherichia coli (strain K12)); assay: Inhibition of AcrB in Escherichia coli BW25113 assessed as potentiation of chloramphenicol induced antibacterial activity by measuring chloramphenicol MIC at 32 ug/ml measured after 18 hrs by checkerboard titration method (reference value: 8 ug/ml); details: dose 32.0 µg/ml
[4] = target: T1, Multidrug efflux pump subunit AcrB (Escherichia coli (strain K12)); assay: Inhibition of AcrB in Escherichia coli BW25113 assessed as potentiation of chloramphenicol induced antibacterial activity by measuring chloramphenicol MIC at 16 ug/ml measured after 18 hrs by checkerboard titration method (reference value: 8 ug/ml); details: dose 16.0 µg/ml
[5] = target: T1, Multidrug efflux pump subunit AcrB (Escherichia coli (strain K12)); assay: Inhibition of AcrB in Escherichia coli BW25113 assessed as potentiation of levofloxacin induced antibacterial activity by measuring levofloxacin MIC at 16 ug/ml measured after 18 hrs by checkerboard titration method (reference value: 0.06 ug/ml); details: dose 16.0 µg/ml
[6] = target: T1, Multidrug efflux pump subunit AcrB (Escherichia coli (strain K12)); assay: Inhibition of AcrB in Escherichia coli BW25113 assessed as potentiation of rifampicin induced antibacterial activity by measuring rifampicin MIC at 16 ug/ml measured after 18 hrs by checkerboard titration method (reference value: 16 ug/ml); details: dose 16.0 µg/ml
[7] = target: T1, Multidrug efflux pump subunit AcrB (Escherichia coli (strain K12)); assay: Inhibition of AcrB in Escherichia coli BW25113 assessed as potentiation of chloramphenicol induced antibacterial activity by measuring chloramphenicol MIC at 128 ug/ml measured after 18 hrs by checkerboard titration method (reference value: 8 ug/ml); details: dose 128.0 µg/ml
[8] = target: T1, Multidrug efflux pump subunit AcrB (Escherichia coli (strain K12)); assay: Inhibition of AcrB in Escherichia coli BW25113 assessed as potentiation of chloramphenicol induced antibacterial activity by measuring chloramphenicol MIC at 64 ug/ml measured after 18 hrs by checkerboard titration method (reference value: 8 ug/ml); details: dose 64.0 µg/ml
[9] = target: T1, Multidrug efflux pump subunit AcrB (Escherichia coli (strain K12)); assay: Inhibition of AcrB in Escherichia coli BW25113 assessed as potentiation of erythromycin induced antibacterial activity by measuring erythromycin MIC at 64 ug/ml measured after 18 hrs by checkerboard titration method (reference value: 64 ug/ml); details: dose 64.0 µg/ml
[10] = Growth inhibition of Escherichia coli harboring AcrB deletion mutant at 64 ug/ml after 18 hrs by broth microdilution assay; details: dose 64 µg/ml
Summary of the method: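 MIC determined by 96-well broth microdilution in E. coli BW25113 expressing AcrB ((+)AcrB) and an isogenic acrB-deleted strain ((-)AcrB). Used to set the compound concentrations for synergy testing that produce no direct antibacterial effect.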

[11] = target: T1, Multidrug efflux pump subunit AcrB (Escherichia coli (strain K12)); assay: Inhibition of AcrB in Escherichia coli BW25113 assessed as potentiation of rifampicin induced antibacterial activity by measuring rifampicin MIC at 32 ug/ml measured after 18 hrs by checkerboard titration method (reference value: 16 ug/ml); details: dose 32.0 µg/ml
[12] = target: T1, Multidrug efflux pump subunit AcrB (Escherichia coli (strain K12)); assay: Inhibition of AcrB in Escherichia coli BW25113 assessed as potentiation of levofloxacin induced antibacterial activity by measuring levofloxacin MIC at 128 ug/ml measured after 18 hrs by checkerboard titration method (reference value: 0.06 ug/ml); details: dose 128.0 µg/ml
[13] = target: T1, Multidrug efflux pump subunit AcrB (Escherichia coli (strain K12)); assay: Inhibition of AcrB in Escherichia coli BW25113 assessed as potentiation of levofloxacin induced antibacterial activity by measuring levofloxacin MIC at 64 ug/ml measured after 18 hrs by checkerboard titration method (reference value: 0.06 ug/ml); details: dose 64.0 µg/ml
[14] = target: T1, Multidrug efflux pump subunit AcrB (Escherichia coli (strain K12)); assay: Inhibition of AcrB in Escherichia coli BW25113 assessed as potentiation of erythromycin induced antibacterial activity by measuring erythromycin MIC at 32 ug/ml measured after 18 hrs by checkerboard titration method (reference value: 64 ug/ml); details: dose 32.0 µg/ml
[15] = target: T1, Multidrug efflux pump subunit AcrB (Escherichia coli (strain K12)); assay: Inhibition of AcrB in Escherichia coli BW25113 assessed as potentiation of tetraphenylphosphonium induced antibacterial activity by measuring tetraphenylphosphonium MIC at 16 ug/ml measured after 18 hrs by checkerboard titration method (reference value: 1024 ug/ml); details: dose 16.0 µg/ml
[16] = target: T1, Multidrug efflux pump subunit AcrB (Escherichia coli (strain K12)); assay: Inhibition of AcrB in Escherichia coli BW25113 assessed as potentiation of tetraphenylphosphonium induced antibacterial activity by measuring tetraphenylphosphonium MIC at 32 ug/ml measured after 18 hrs by checkerboard titration method (reference value: 1024 ug/ml); details: dose 32.0 µg/ml
[17] = target: T1, Multidrug efflux pump subunit AcrB (Escherichia coli (strain K12)); assay: Inhibition of AcrB in Escherichia coli BW25113 assessed as potentiation of tetraphenylphosphonium induced antibacterial activity by measuring tetraphenylphosphonium MIC at 64 ug/ml measured after 18 hrs by checkerboard titration method (reference value: 1024 ug/ml); details: dose 64.0 µg/ml

Structure (SMILES) | MIC [1] [µg/mL] | MIC [2] [µg/mL] | MIC [3] [µg/mL] | MIC [4] [µg/mL] | MIC [5] [µg/mL] | MIC [6] [µg/mL] | MIC [7] [µg/mL] | MIC [8] [µg/mL] | MIC [9] [µg/mL] | growth inhibition (GI) [10] | MIC [11] [µg/mL] | MIC [12] [µg/mL] | MIC [13] [µg/mL] | MIC [14] [µg/mL] | MIC [15] [µg/mL] | MIC [16] [µg/mL] | MIC [17] [µg/mL]
O=C(NCCc1ccc(O)c(O)c1)c1cc(O)c(O)c(O)c1 | 32 | 16 | 4 | 4 | 0.06 | 16 | 2 | 4 | 16 | Non-Toxic | 16 | 0.03 | 0.03 | 32 | 1020 | 512 | 512
Oc1ccc(CCCCc2ccccc2O)cc1O | 64 | 64 | 4 | 8 | 0.06 | 16 | 4 | 4 | 64 | Non-Toxic | 16 | 0.06 | 0.06 | 64 | 512 | 512 | 512
Oc1ccc(CCCCc2ccc(Cl)cc2)cc1O | 64 | 64 | 16 | 16 | 0.06 | 16 | 16 | 16 | 64 | Non-Toxic | 16 | 0.06 | 0.06 | 64 | 1020 | 1020 | 512
Oc1ccc(CCCCc2cc3cccc4ccc5cccc2c5c43)cc1O | 64 | 32 | 8 | 8 | 0.06 | 16 | 4 | 8 | 32 | Non-Toxic | 16 | 0.06 | 0.06 | 64 | 512 | 512 | 512
Oc1ccc(CCCCCCCc2ccc(O)c(O)c2)cc1O | 64 | 64 | 8 | 8 | 0.06 | 16 | 8 | 8 | 64 | Non-Toxic | 16 | 0.06 | 0.06 | 64 | 1020 | 512 | 512
Oc1ccc(CCCCc2ccc(O)c(O)c2)cc1O | 64 | 32 | 8 | 8 | 0.06 | 16 | 8 | 8 | 64 | Non-Toxic | 16 | 0.06 | 0.06 | 64 | 1020 | 1020 | 512
Oc1ccc(CCCCc2cc(O)c(O)c(O)c2)cc1O | 64 | 32 | 8 | 8 | 0.06 | 16 | 8 | 8 | 32 | Non-Toxic | 16 | 0.06 | 0.06 | 64 | 512 | 512 | 512
Oc1ccc(CCCc2ccc(O)c(O)c2)cc1O | 64 | 32 | 8 | 8 | 0.06 | 16 | 8 | 8 | 32 | Non-Toxic | 16 | 0.06 | 0.06 | 64 | 1020 | 1020 | 512

Reference: ChEMBL document CHEMBL4680134, “Structural optimization of natural product nordihydroguaretic acid to discover novel analogues as AcrB inhibitors” (Eur J Med Chem, 2020)
